SR-BI HDL uptake – blocks mouse SR-BI lipid uptake from DiI-HDL; Q61009; ldlA[mSR-BI] CHO cells, DiI-HDL uptake fluorescence, 3 h; inhibition, % at 12.5 µM; 320,000 tested, 0.96% active;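 active means mean replicate inhibition of at least 70% and a set share of replicates each scoring 70 or more; inconclusive means meets just one of the two criteria; inactive means fails both criteria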;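 further: 0% = median of neutral control wells and 100% = median of positive control wells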
Target sequence (Q61009 whole entry, looked up): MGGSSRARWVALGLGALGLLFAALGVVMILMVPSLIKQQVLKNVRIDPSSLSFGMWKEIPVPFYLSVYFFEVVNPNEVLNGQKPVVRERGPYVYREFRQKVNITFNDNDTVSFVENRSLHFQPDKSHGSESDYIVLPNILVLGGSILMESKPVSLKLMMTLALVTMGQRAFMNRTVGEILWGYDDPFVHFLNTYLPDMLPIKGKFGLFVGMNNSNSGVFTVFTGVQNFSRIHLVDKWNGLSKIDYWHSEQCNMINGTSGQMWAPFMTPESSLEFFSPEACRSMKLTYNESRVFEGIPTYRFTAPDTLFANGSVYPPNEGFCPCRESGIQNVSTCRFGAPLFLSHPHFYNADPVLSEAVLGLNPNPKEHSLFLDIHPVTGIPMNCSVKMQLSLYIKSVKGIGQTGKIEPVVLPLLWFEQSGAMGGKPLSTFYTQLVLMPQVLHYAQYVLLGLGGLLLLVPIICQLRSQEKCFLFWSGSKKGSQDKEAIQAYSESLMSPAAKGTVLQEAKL
Vif imaging – HIV Vif inhibition; 340,000 tested, 0.35% active; HEK293T cells, Vif self-association by quenched fluorescence, imaging, 24 h; inhibition, % at 7.49 µM; in the data active means inhibition above about 50%, passing the limit was not always enough; inconclusive means no clear call, values can overlap the other calls; inactive means below about 31%
H9c2 TAG inh – inhibitors of triacylglycerol accumulation; H9c2 cells, Nile Red lipid (TAG) fluorescence; cells loaded with 200 µM oleic acid; inhibition, % at 12.5 µM; 230,000 tested, 0.66% active; AID 651582;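 active means pattern-corrected inhibition of lipid staining of at least 50% with the nuclear-stain viability signal not falling by more than 50%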;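 further: 0% = DMSO wells and 100% = triacsin C control wells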
SR-BI uptake up – activators of SR-BI mediated HDL lipid uptake | activation, % at 12.5 µM | 320,000 tested, 0.096% active | CHO ldlA[mSR-BI] cells, DiI-HDL uptake fluorescence, 3 h; 100 = double the neutral-control signal | AID 504775;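 active means mean replicate activation of at least 60% and every replicate at or above 60%; inconclusive means mean or all-replicate condition met, but not both; inactive means mean below 60% and not all replicates reaching 60%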;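 further: 0% = median plate neutral-control signal and 100% = twice that signal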
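System: LDL receptor-deficient CHO ldlA cells overexpressing murine SR-BI | Timing: 3 h uptake period with compound, 37 °C | Medium: HEPES-buffered (25 mM, pH 7.4) F12 plus 0.5% BSA | Dosing: Single-point compound dose | Signal: Bottom-read fluorescence, 550/595 nm | Read-out: Retained DiI signal reflecting DiI-HDL uptake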
A1 inh – inhibitors of the anti-apoptotic protein A1, read as caspase activation; MEF A1-2A-BIM cells, Caspase-Glo 3/7 luminescence, 3 h; percent of clofoctol response, vehicle zero; caspase activation, % (test concentration not listed); 330,000 tested, 0.066% active; AID 2462;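 active means over half of replicate activation scores above 10%, or exactly half above 10 with the replicate mean above 10; inconclusive means replicate mean below 10 yet half the replicates above 10; inactive means over half of replicates below 10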
Active calls of the source: *. A selection: hits, their analogues and other compounds. The true share with any hit is near 1.6%.

Screening COc1cccc(/C=N/NC(=O)c2cc3cc([N+](=O)[O-])ccc3s2)c1O returned SR-BI HDL uptake 126*, Vif imaging 1, SR-BI uptake up -126 and A1 inh inconclusive.
`CC1=C(C(=O)OCC(Cl)(Cl)Cl)N2C(=O)C(NC(=O)Cc3ccccc3)C2SC1` (configuration not stated) gave SR-BI HDL uptake 78*, Vif imaging -6, H9c2 TAG inh 9, SR-BI uptake up -78 and A1 inh 0.
Screening Cc1nc(NC(=O)COc2ccc(Cl)cc2)sc1C(=O)N(C)C returned A1 inh 0.
Screening COc1cc(/C=N/NC(=S)NC2CC3CC2C2C=CCC32)ccc1O (configuration not stated) returned SR-BI HDL uptake 73*, Vif imaging 23, H9c2 TAG inh 7, SR-BI uptake up -73 and A1 inh 0.
`COc1ccccc1Nc1nc(-c2sc(NC(=O)C(C)(C)C)nc2C)cs1` gave SR-BI HDL uptake 85*, Vif imaging 5, H9c2 TAG inh 21, SR-BI uptake up -85 and A1 inh 0.
For CO[C@H]1CC[C@@]2(C)[C@@H](CC[C@@H]3[C@@H]2CC[C@@]2(C)[C@H]3C[C@H](C(=O)N[C@@H](CCCN=C(N)N)C(=O)NCC(=O)N[C@@H](CC(=O)O)C(N)=O)O[C@]23CCCO3)C1 the results were SR-BI HDL uptake -5, Vif imaging 0, H9c2 TAG inh -3 and SR-BI uptake up 5.
For Nc1ncnc2c1ncn2[C@@H]1O[C@H](CNS(=O)(=O)c2cc(S(=O)(=O)c3ccccc3)cs2)[C@@H](O)[C@H]1O the results were SR-BI HDL uptake -131, H9c2 TAG inh 14 and SR-BI uptake up 130*.
O=C(NC(=S)Nc1ccc(-c2ccccc2)cc1)c1ccccc1 was read as SR-BI HDL uptake -137, Vif imaging 2, H9c2 TAG inh -28 and SR-BI uptake up inconclusive.
For COc1cc(C(=O)NC2CCN(C)CC2)ccc1Nc1ncc2c(n1)N(C1CCCC1)CCC(=O)N2C(C)C the results were SR-BI HDL uptake -23, Vif imaging -3, H9c2 TAG inh 58* and SR-BI uptake up 23.
For COc1cc2c3nnc(-c4ccc(F)cc4)c-3cn(Cc3ccc(F)cc3)c2cc1OC the results were SR-BI HDL uptake -18, Vif imaging 94*, H9c2 TAG inh 33, SR-BI uptake up 18 and A1 inh 0.
For CC1CCN(C(=O)CSc2nnc(CNC(=O)c3ccc(S(=O)(=O)N(C)C)cc3)o2)CC1 the results were SR-BI HDL uptake -14, Vif imaging -5, H9c2 TAG inh -19, SR-BI uptake up 14 and A1 inh 1.
Screening CC(=O)Nc1c(NC(=O)CC#N)[nH]c2c(c1=O)c(=O)n(C)c(=O)n2C returned SR-BI HDL uptake -2, Vif imaging 1, H9c2 TAG inh -2, SR-BI uptake up 2 and A1 inh 0.
O=C(C[n+]1cccc(NC(=O)c2ccccc2)c1)c1cccc([N+](=O)[O-])c1 was read as SR-BI HDL uptake -20, Vif imaging -5, SR-BI uptake up 20 and A1 inh 1.
`CCCCn1c(O)c(N=Nc2ccccc2O)c2ccccc21` gave SR-BI HDL uptake 10, Vif imaging 145*, H9c2 TAG inh -6, SR-BI uptake up -10 and A1 inh inconclusive.
`CCc1nc(Nc2ccc(N3CCN(C(C)=O)CC3)cc2)c2oc3ccccc3c2n1` gave SR-BI HDL uptake 75*, Vif imaging -23, H9c2 TAG inh 8, SR-BI uptake up -75 and A1 inh 0.
`O=C1/C(=C\c2ccc(O)c(O)c2)N=C2CCCCCN12` gave SR-BI HDL uptake -8, Vif imaging -13, H9c2 TAG inh 13, SR-BI uptake up 8 and A1 inh -1.
Screening Cc1cc(C)cc(C(=O)N2CC(=O)Nc3ccccc32)c1 returned SR-BI HDL uptake inconclusive, Vif imaging -4, H9c2 TAG inh 55*, SR-BI uptake up -70 and A1 inh 3.
Cc1ccc(Cn2c(SCC(=O)NCC3CCCO3)nc3ccsc3c2=O)cc1 (configuration not stated) was read as SR-BI HDL uptake -60, Vif imaging 3, H9c2 TAG inh -3, SR-BI uptake up 60* and A1 inh -1.
`COc1ccccc1C(=O)NNC(=O)c1ccc(C)cc1` gave SR-BI HDL uptake 7, Vif imaging -4, SR-BI uptake up -7 and A1 inh 0.
Screening COc1ccc(-c2csc(Nc3ccc(C)cn3)n2)cc1OC returned SR-BI HDL uptake 77*, Vif imaging 0, H9c2 TAG inh -12, SR-BI uptake up -77 and A1 inh 0.
O=C(O)c1ccccc1C(=O)Nc1ccc(Oc2ccccc2)cc1 was read as Vif imaging 1, H9c2 TAG inh 1 and A1 inh 1.
Screening COc1ccccc1-c1nnc(Nc2nc3c(OC)cccc3s2)o1 returned SR-BI HDL uptake 40, Vif imaging inconclusive, H9c2 TAG inh 67*, SR-BI uptake up -40 and A1 inh -10.
For COc1ccc(C[C@H]2CN3C(=NC[C@@H]3Cc3ccccc3)N2CCNC(=O)c2ccc(C)c(Br)c2)cc1 the results were SR-BI HDL uptake 27, Vif imaging -18, H9c2 TAG inh 120*, SR-BI uptake up -27 and A1 inh -1.
For N#CC(C(=O)Nc1cccc(Cl)c1)=C1Nc2ccccc2N1 the results were SR-BI HDL uptake 73*, Vif imaging -19, H9c2 TAG inh -8, SR-BI uptake up -73 and A1 inh 0.
Screening CCOc1cc(C(=O)N(C)CC(=O)Nc2cccc(F)c2)ccc1OCC(=O)N1CCCCC1 returned SR-BI HDL uptake 2, Vif imaging 1, H9c2 TAG inh -1, SR-BI uptake up -2 and A1 inh -1.
For Cc1ccc(NC(=O)c2ccc(NCC3CCCO3)c([N+](=O)[O-])c2)cc1Cl (configuration not stated) the results were SR-BI HDL uptake 61, Vif imaging 11, H9c2 TAG inh 47, SR-BI uptake up -61 and A1 inh 8.2*.
Screening COCCn1c(=NC(=O)C2COc3ccccc3O2)sc2cc(S(N)(=O)=O)ccc21 (configuration not stated) returned SR-BI HDL uptake 11, SR-BI uptake up -11 and A1 inh 3.
O=C(COc1ccc([N+](=O)[O-])cc1)NNC(=O)c1cccs1 was read as SR-BI HDL uptake -8, Vif imaging 53*, H9c2 TAG inh 1, SR-BI uptake up 8 and A1 inh 1.
`COc1cc2c(cc1OC)C(C)N(C(=O)Nc1cc(C)cc(C)c1)CC2` (configuration not stated) gave Vif imaging -3 and A1 inh 1.
Screening Cc1c(CC(=O)N2CCN(C(=O)C3COc4ccccc4O3)CC2)c(=O)oc2cc(O)c(Cl)cc12 (configuration not stated) returned SR-BI HDL uptake -6, Vif imaging 16, SR-BI uptake up 6 and A1 inh 1.
CCn1c(C)nc2cc(NC(=O)Nc3cccc(C(C)=O)c3)ccc21 was read as Vif imaging -7 and A1 inh -1.

Screening data deposited in PubChem BioAssay by several laboratories.
